FXN GAA850 act: activators of GAA850 frataxin (FXN) promoter; HEK293 lucGAA850 FXN promoter luciferase reporter, 24 h; percent of 10 µM SAHA response; activation, % at 6 µM; hit rate 0.56% among 360,000; AID 540364;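 active = activation above the average of all compounds screened plus 3 SD, cutoff fixed separately per campaign, cut at about 7.5% in these data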;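 also: 0% = DMSO wells and 100% = 10 µM SAHA wells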
NR2E3 ag-1: activates human NR2E3 receptor; Q9Y5X4; CHO-S Gal4-NCOR/VP16-NR2E3 two-hybrid, luciferase; inhibition of corepressor binding, % at 3.98 µM; hit rate 0.35% among 360,000;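 active = inhibition above the mean of all tested compounds plus 3 SD, cut at about 70% in these data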;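 also: 0% = DMSO with NR2E3 transfected cells and 100% = cells lacking NR2E3 construct; higher means lower luciferase signal from less NR2E3 corepressor binding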
Target sequence (Q9Y5X4 whole entry, looked up, the tested form may be a part): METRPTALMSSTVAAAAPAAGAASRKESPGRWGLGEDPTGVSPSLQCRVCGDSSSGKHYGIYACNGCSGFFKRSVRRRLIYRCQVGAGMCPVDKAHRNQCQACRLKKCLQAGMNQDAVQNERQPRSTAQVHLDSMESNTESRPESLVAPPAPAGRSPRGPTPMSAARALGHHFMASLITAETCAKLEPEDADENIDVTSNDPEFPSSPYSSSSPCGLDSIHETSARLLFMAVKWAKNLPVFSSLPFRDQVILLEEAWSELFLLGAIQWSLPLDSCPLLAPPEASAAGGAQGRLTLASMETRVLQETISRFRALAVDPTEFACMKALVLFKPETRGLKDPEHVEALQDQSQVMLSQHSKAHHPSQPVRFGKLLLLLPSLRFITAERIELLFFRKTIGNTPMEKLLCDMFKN
Myeloid diff MLP: myeloid differentiation induction; calls only at 10 µM; hit rate 1% among 360,000; ER-HoxA9 myeloid progenitors, lysozyme-GFP differentiation, flow cytometry;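 active = normalized GFP-positive differentiation at or above the plate's own cutoff, the solvent-only control mean plus 3 SD; inconclusive = no clear call, values can overlap the other calls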;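 also: cells exposed to compound for four days before flow analysis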
NR2E3 ag-2: NR2E3 (human) agonism; inhibition of corepressor binding, % at 4.78 µM; AID 2300; hit rate 0.12% among 320,000; GST-NR2E3/biotin-RetCOR TR-FRET, 1536-well;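 active = percent inhibition above the cutoff of mean plus 3 SD of all tested compounds, set per screening campaign, cut at about 20% in these data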;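 also: 0% = DMSO wells and 100% = biotin wells as full block of FRET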
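Material: NR2E3–RetCOR corepressor complex / Incubation: Compound–protein incubation for 5 h at 4 °C / Dosing: compound at 4.8 µM, single dose / Detection: time-resolved FRET / Benchmarks: high control biotin, low control 0.6% DMSO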
T cell modulator: T cell immune modulation candidate; hit rate 0.068% among 330,000; response (vesicle binding), % at 7 µM; 2C CD8+ T cell-vesicle binding, flow cytometry; hits give low values;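 active = response, share of CD8 T cells binding vesicles, and their 90th percentile fluorescence all below set limits, cut at about 80% in these data, passing the limit was not always enough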;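 also: values below 100% mean blocked vesicle binding to the CD8+ T cells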
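incubation = binding step 1.5 h, 37 °C, antibody labelling 20 min, ice | test system = 2C mouse CD8+ T cells | read-out basis = percent CD8+ FL2 mean versus row control | controls = Peptide-free naked vesicles (low) and QL9 vesicles with 0.7% DMSO vehicle (high) | detection = flow cytometry of vesicle-bound cells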
NR2E3 ag conf: NR2E3 agonism confirmed in two-hybrid assay; shares compounds with NR2E3 ag-1; CHO-S mammalian two-hybrid NR2E3-NCOR, luciferase luminescence; inhibition, % at 3.98 µM; hit rate 51% among 2,300; AID 624378;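 active = average inhibition above a cutoff equal to the mean inhibition of all tested compounds plus one SD, cut at about 70% in these data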;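 also: 0% = DMSO in NR2E3 cells and 100% = DMSO in cells lacking NR2E3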
VP16 counter: GAL4-VP16 reporter inhibition in NR2E3 agonist counterscreen | shares compounds with NR2E3 ag-1 | CHO-S GAL4-VP16 luciferase reporter, luminescence | inhibition, % at 3.98 µM | hit rate 29% among 2,300;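 active = mean inhibition above a cutoff equal to the average over all tested compounds plus one standard deviation, cut at about 70% in these data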;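 also: luciferase from a UAS reporter driven by GAL4-VP16 transactivation; 0% = DMSO with VP16-transfected cells and 100% = DMSO with cells lacking VP16; higher means less reporter light so more repression of VP16 activity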
Numbers without * were called inactive; i = inactive; ? = inconclusive; / = not tested or not shown. A selection: hits, their analogues and other compounds. The true share with any hit is near 2%.

SMILES | FXN GAA850 act | NR2E3 ag-1 | Myeloid diff MLP | NR2E3 ag-2 | T cell modulator | NR2E3 ag conf | VP16 counter
Cc1cc(C)cc(N=c2c([N+](=O)[O-])nn(-c3ccc4c(c3)OCCO4)n2O)c1 | -1 | 50 | i | -5 | 386 | 61 | 12
CC(=O)OC1c2ccccc2C(=O)N1Cc1ccccc1 (configuration not stated) | 4 | 75* | i | -2 | 782 | -1 | 3
COC(=O)C[C@@H]1C=C[C@@H](NC(=O)NC2CCCC2)[C@@H](CO)O1 | / | / | i | / | / | / | /
CCN(CC)CCNC(=O)c1ccc(NC(=O)Cc2ccccc2F)cc1 | -1 | 0 | i | -2 | 292 | / | /
Cc1ccccc1S(=O)(=O)N(C)C[C@H]1OCc2cnnn2CCCC(=O)N([C@@H](C)CO)C[C@H]1C | -2 | 17 | i | / | / | / | /
CC(C)CC(C(=O)N1CCc2ccccc2C1)N1C(=O)c2ccccc2C1=O (configuration not stated) | 1 | 6 | i | 2 | 375 | / | /
O=C(CC1SC(N2CCOCC2)=NC1=O)Nc1cccc(C(F)(F)F)c1 (configuration not stated) | 0 | 16 | i | / | 326 | / | /
Cc1ccc(Nc2nc(NCc3ccccc3)nc3ccsc23)c(C)c1 | -2 | 57 | i | / | / | 42 | 50
Cc1ccc(S(=O)(=O)N2CC(O)C[C@H]2C(=O)OCC(=O)N2CCN(c3ccc(F)cc3)CC2)cc1C (some centres not stated) | 0 | 2 | i | / | / | / | /
O=[N+]([O-])c1cc(-c2ccccc2)cc([N+](=O)[O-])c1O | 1 | 79* | i | / | / | 100* | 89*
CCN1/C(=C/c2ccc3cc(C)ccc3[n+]2CC)Sc2cc(C)c(C)cc21 | -9 | 90* | / | / | / | 99* | 87*
Cc1nn(Cc2ccc(Cl)cc2)c(C)c1NC(=O)c1cc(-c2ccco2)on1 | -1 | 25 | ? | 2 | 139 | / | /
Cc1ccc(/C=C2/SC(=S)N(CCCC(=O)Nc3ccc(O)cc3)C2=O)cc1 | -15 | 88* | / | / | / | 41 | 90*
CSc1ccccc1NC(=O)COC(=O)CCC(=O)c1ccc(F)cc1 | 3 | -15 | i | / | 201 | / | /
COCc1cc(=O)n2[nH]c(C)c(-c3ccc(Cl)cc3)c2n1 | 1 | 51 | i | / | / | 42 | 35
Cc1cc(/C=N/n2cnnc2)c(C)n1-c1ccc(OCc2ccc(Cl)cc2Cl)cc1 | -13 | 111* | i | 2 | 332 | 98* | 89*
Cc1csc(NC(=O)c2ccc(Cn3nc(C)c(Br)c3C)o2)n1 | 0 | 78* | i | -2 | 164 | 73* | 62
O=C(NC(=S)N1CCN(c2nc(-c3ccccc3)cs2)CC1)c1cncc(Br)c1 | 1 | 62 | i | 0 | 506 | 40 | 39
N#Cc1c(-c2ccccc2)nc(SCc2ccc(Cl)cc2)[nH]c1=O | 1 | 72* | i | 6 | / | 58 | 36
COc1ccccc1CNc1nc(Nc2ccc(C)cc2C)c2sccc2n1 | -3 | 59 | i | / | / | 65 | 52
CC(C)CNC(=O)c1cc(-c2ccco2)on1 | 4 | -139 | i | 3 | 339 | / | /
Cc1[nH]n(-c2ccccc2)c(=O)c1N=Nc1cccc(C(=O)O)c1 | 2 | -111 | i | 2 | 196 | / | /
Cc1ccn2c(Nc3ccccc3C)c(-c3ccccn3)nc2c1 | -1 | 97* | i | 1 | 227 | 44 | 8
Nc1ccc(Br)cc1-c1nc2ccccc2[nH]c1=O | 3 | 62 | i | 1 | 125 | 91* | 77*
Cc1ccc2c(COC(=O)C3CSC4(C)CCC(=O)N34)cc(=O)oc2c1C (configuration not stated) | 1 | -8 | i | / | 239 | / | /
SMILES | FXN GAA850 act | NR2E3 ag-1 | Myeloid diff MLP | NR2E3 ag-2 | T cell modulator | NR2E3 ag conf | VP16 counter
CC1CC(C)C(=O)C(C(CC2CC(=O)NC(=O)C2)OC(=O)CC(=O)c2ccccc2)C1 (configuration not stated) | -12 | 90* | ? | / | / | 99* | 88*
CCCS(=O)(=O)NC(=O)C1(C)CCCN(C(=O)COc2ccccc2)C1 (configuration not stated) | -3 | 11 | i | / | / | / | /
c1ccc2c(c1)oc1c(NCc3ccc4c(c3)OCO4)ncnc12 | 1 | 73* | i | 1 | 190 | 90* | 75*
CCCCNC(=O)C1(C)CCN1C(=O)c1oc2ccccc2c1C (configuration not stated) | -1 | 2 | i | / | / | / | /
Cc1nc2ccccc2n1CCCOc1ccccc1 | 2 | -5 | i | 0 | 277 | / | /
Cc1ccc(F)c(S(=O)(=O)NC(=O)C2(C)CCN2C(=O)C2(c3ccc(Cl)cc3)CCC2)c1 (configuration not stated) | -2 | 18 | i | / | / | / | /
CC1CCN(S(=O)(=O)c2ccc(NC(=O)CN3CCCC(C)C3)cc2)CC1 (configuration not stated) | -1 | -2 | i | 4 | 218 | / | /
CN(CCOc1ccc(Cl)cc1)C(=O)c1cccc(S(=O)(=O)N2CCN(c3ccccc3)CC2)c1 | -3 | 85* | i | / | / | 92* | 81*
C=CCn1c(O)c(N=NC(=S)Nc2ccccc2C)c2cc(S(=O)(=O)N3CCOCC3)ccc21 | 3 | 63 | i | 1 | 204 | 23 | 26
CC(C)COC(=O)N(C)C[C@@H]1OCc2cnnn2CCCC(=O)N([C@@H](C)CO)C[C@H]1C | 1 | -21 | i | / | / | / | /
CCN(CC(=O)Nc1ccc(NC(C)=O)cc1)C(=O)C1(c2ccc(Cl)cc2)CCC1 | -2 | 48 | i | / | / | 39 | -4
N#C/C(=N\Nc1ccc(Cl)c(Cl)c1)C(=O)C1CC1 | 2 | 80* | i | 7 | 258 | 100* | 55
CC(=O)OC[C@]1(OC(C)=O)C[C@@]23CC[C@H]4[C@@](C)(CCC[C@@]4(C)C(=O)O)[C@@H]2CC[C@@H]1C3 | -1 | -32 | i | 2 | i | / | /
Cc1cccc(NC(=O)C(C)C(=O)c2ccccc2)c1 (configuration not stated) | 0 | -19 | i | / | 218 | / | /
CCOC(=O)N1CCC(NC(=O)C2CCCN(Cc3nc(-c4cccc(Cl)c4)oc3C)C2)CC1 (configuration not stated) | -2 | 84* | i | 0 | 185 | 88* | 65
COc1ccc(C)cc1NC(=O)CSc1nc2scc(C)c2c(=O)[nH]1 | 1 | 84* | i | 0 | 847 | 44 | 23
O=C(CCCN1C(=O)/C(=C/c2ccc3c(c2)OCO3)SC1=S)Nc1cccc(C(=O)O)c1 | -6 | 66 | i | 4 | 609 | 43 | 68
CC(=O)Nc1cc(-c2ccccc2CN(C)C)cn2c(-c3ccc(F)c(Cl)c3)cnc12 | -7 | -23 | i | / | / | / | /
COC(=O)C1(C(=O)OC)C[C@H](/C=C/c2ccccc2)N(Cc2ccccc2OC)[C@@H]1c1ccc(F)cc1 | / | / | i | / | / | / | /

Source: PubChem (several laboratories)
